ChEMBL document CHEMBL2146361, “Identification of novel α7 nicotinic receptor ligands by in silico screening against the crystal structure of a chimeric α7 receptor ligand binding domain” (Bioorg Med Chem, 2012)

What follows are compounds tested against Neuronal acetylcholine receptor subunit alpha-7 (Homo sapiens, UniProt P36544) (assay: Displacement of [3H]epibatidine from chimeric human alpha7-5-HT3A receptor expressed in HEK293 cells after 2 hrs by scintillation counter analysis).
Format: cell-based
In short: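 HEK293 cells grown in DMEM:F12 with 10% fetal calf serum at 37 °C, 7% CO₂, transiently transfected (PEI) and harvested after 2–3 days. 50 μg membranes incubated in 10 mM HEPES pH 7.4 with 3 nM [³H]epibatidine, ≥2 h at 4 °C, 10-point competition; non-specific binding with 3 mM (−)-nicotine.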

Chain of Neuronal acetylcholine receptor subunit alpha-7 (P36544 23-502 limits assumed): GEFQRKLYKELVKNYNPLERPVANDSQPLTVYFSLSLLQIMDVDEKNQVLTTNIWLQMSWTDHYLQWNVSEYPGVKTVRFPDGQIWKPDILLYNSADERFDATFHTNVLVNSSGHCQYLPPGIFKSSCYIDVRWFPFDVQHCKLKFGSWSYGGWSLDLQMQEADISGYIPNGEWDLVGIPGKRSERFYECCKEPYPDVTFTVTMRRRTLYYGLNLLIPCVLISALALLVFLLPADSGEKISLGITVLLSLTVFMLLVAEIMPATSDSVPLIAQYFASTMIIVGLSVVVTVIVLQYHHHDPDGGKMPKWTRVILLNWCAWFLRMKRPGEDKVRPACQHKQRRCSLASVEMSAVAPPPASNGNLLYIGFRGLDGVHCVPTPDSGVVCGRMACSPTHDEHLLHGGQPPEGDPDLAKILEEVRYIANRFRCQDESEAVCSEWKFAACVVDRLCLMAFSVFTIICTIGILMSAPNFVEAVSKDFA

pKi | Compound | Ki [nM] | pKd
5.7 | CC1CCN(CC(O)COc2ccc(-c3ccccc3)cc2)CC1 (configuration not stated) | – | –
5.2 | CN1CCc2[nH]c3ccccc3c2C1 | – | –
5.6 | N#CCOCC(O)C[n+]1ccccc1 (configuration not stated) | – | –

Further lines, the compound ahead of its results:

Compound | pKi | Ki [nM] | pKd
c1ccc(C2CN3CCC2CC3)cc1 (configuration not stated) | 6.7 | 200 | –
COc1cc2c(cc1OC)C1CC(c3ccccc3)CCN1CC2 (configuration not stated) | 5.8 | – | –
CC1CCN2CCc3c([nH]c4ccccc34)C2C1 (configuration not stated) | 6.4 | 400 | –
CC1CC2(CCCCCC2)NCc2ccccc21 (configuration not stated) | 5.1 | – | –
CC1/C(=N/O)CC(c2ccccc2)N(C)C1c1ccccc1 (configuration not stated) | 5.3 | – | –
CC1C(c2ccccc2)NC(c2ccccc2)C(C)C1(C)O (configuration not stated) | 5.4 | – | –
Clc1ccc(C2CC3CCC2N3)cn1 (configuration not stated) [EPIBATIDINE] | – | – | 8.2
